Published values pooled from the literature.
Lines come from different studies, so protocols differ.
Target: Mitogen-activated protein kinase kinase kinase 3 (MAP3K3, Homo sapiens, UniProt Q99759)
Sequence (Q99759 1-626, as in one of the studies): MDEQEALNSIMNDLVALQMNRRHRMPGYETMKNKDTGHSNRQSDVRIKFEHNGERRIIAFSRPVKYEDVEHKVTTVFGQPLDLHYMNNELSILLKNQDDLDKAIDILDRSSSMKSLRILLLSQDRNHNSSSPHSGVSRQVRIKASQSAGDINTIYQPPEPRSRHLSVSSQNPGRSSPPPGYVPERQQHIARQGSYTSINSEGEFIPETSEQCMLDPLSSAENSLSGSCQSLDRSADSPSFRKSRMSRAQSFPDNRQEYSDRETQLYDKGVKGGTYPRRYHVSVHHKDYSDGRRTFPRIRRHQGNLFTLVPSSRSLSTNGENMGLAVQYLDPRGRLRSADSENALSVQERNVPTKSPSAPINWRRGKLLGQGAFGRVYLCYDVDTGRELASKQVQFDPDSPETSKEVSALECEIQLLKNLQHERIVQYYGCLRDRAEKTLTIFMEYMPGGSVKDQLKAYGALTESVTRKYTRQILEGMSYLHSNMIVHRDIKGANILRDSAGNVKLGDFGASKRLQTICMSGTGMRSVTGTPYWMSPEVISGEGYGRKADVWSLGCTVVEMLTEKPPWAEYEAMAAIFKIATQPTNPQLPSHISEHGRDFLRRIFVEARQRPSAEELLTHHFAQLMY

| SMILES | observed | technique | concentration | remaining binding |
| --- | --- | --- | --- | --- |
| O=C(c1ccc(Nc2ncc(Cl)c(-c3ccc(Cl)s3)n2)cc1)N1CCC(N2CCCC2)CC1 | binding | competition with immobilised ligand | 1 µM | 6.3% |
| COc1cnc(Nc2cccc(S(N)(=O)=O)c2)nc1N1CCN(c2ccccc2)C(=O)C1 | binding | competition with immobilised ligand | 1 µM | 84% |
| C=CC(=O)N1CCC(C(=O)NCC(=O)N2CCN(c3nc(-c4cnc(N)nc4C(F)F)nc(N4CCOCC4)n3)CC2)CC1 | binding | competition with immobilised ligand | 1 µM | 99% |
| C[C@@H](c1cccc(C#N)c1)n1cc(Cl)cc(C(N)=O)c1=N | cell-free assay | competition with immobilised ligand | 1 µM | 95% |
| O=C(NCC1CCOCC1)c1n[nH]cc1NC(=O)c1c(F)cccc1F | binding | competition with immobilised ligand | 1 µM | 96% |
| C[C@H]1CCN(c2nccc(-c3cnn4ncccc34)n2)C1 | binding | – | 1 µM | 59% |
| O=C(N1CCS(=O)(=O)CC1)N1C[C@H](c2ccc(OC(F)(F)F)cc2)C[C@H](c2nc(C3CC3)no2)C1 | cell-free assay | competition with immobilised ligand | 1 µM | 100% |
| Nc1ncc2c(n1)-c1c([nH]c3ccc(C#CC4CC4)cc13)CCCC2 | binding | competition with immobilised ligand | 1 µM | 89% |
| COc1ccnn2ncc(-c3ccnc(N(C)C)n3)c12 | binding | – | 1 µM | 72% |
| C[C@@H](c1ccc(-n2cnc3c(N)ncnc32)cc1)N1CCc2nn(C)c(Cc3ccccc3)c2C1=O | binding | competition with immobilised ligand | 0.1 µM | 79% |
| Cc1cnn2ncc(-c3ccnc(N(C)C)n3)c2c1 | binding | – | 1 µM | 47% |
| c1cncc(-c2cccc(Nc3nccc(NC4CCCCC4)n3)c2)c1 | binding | competition with immobilised ligand | 10 µM | 41% |
| Cc1c(NC(=O)c2cc(C(N)=O)nc3cc(F)ccc23)c(C(F)(F)F)nn1Cc1ccc(C(C)(C)C)cc1 | cell-free assay | competition with immobilised ligand | 1 µM | 100% |
| FC(F)(F)Oc1cccc(-c2cnc3ccc(-c4ccncc4)nn23)c1 | cell-free assay | competition with immobilised ligand | 5 µM | 51% |
| O=C(NCCCN1CCOCC1)c1ccc(Nc2ncc(Cl)c(-c3ccc(Cl)s3)n2)cc1 | binding | competition with immobilised ligand | 1 µM | 3.6% |
| CC(=O)N1CCC(c2ccc(C(=O)NC(=N)N)cc2C(F)(F)F)CC1 | cell-free assay | competition with immobilised ligand | 1 µM | 90% |
| N[C@@H]1CCN(c2nccc(-c3cnn4ncccc34)n2)C1 | binding | – | 1 µM | 100% |
| CN1CCN(c2cnc3c(C4CCN(C(=O)c5ccc(OC(F)(F)F)cc5N)CC4)ncnc3c2)CC1 | cell-free assay | competition with immobilised ligand | 1 µM | 94% |
| F[C@@H]1CCN(c2nccc(-c3cnn4ncccc34)n2)C1 | binding | – | 1 µM | 100% |
| COc1ccc2c(O[C@@H]3C[C@H]4C(=O)N[C@]5(C(=O)O)CC5/C=C\CCCCC[C@H](NC(=O)OC5CCCC5)C(=O)N4C3)cc(-c3csc(NC(=O)C(C)C)n3)nc2c1C (stereo partly shown) | cell-free assay | competition with immobilised ligand | 1 µM | 79% |
| CN(CCCC(F)(F)F)c1nccc(-c2cnn3ncccc23)n1 | binding | – | 1 µM | 99% |
| Cc1cnc(Nc2ccc(C(=O)N3CCC(N4CCCC4)CC3)cc2)nc1-c1cc2ccccc2s1 | binding | competition with immobilised ligand | 1 µM | 19% |
